Series [1] is described as follows: folding enthalpy; higher = less favourable; fluorescence melt of hairpins on a sequencing array, two-state fit. Conditions: sodium 0.088 M. A digest of the protocol:
(§1)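 Melting temperature and folding enthalpy were derived from bootstrapped two-state fits. The fitted temperatures were raised by 9.35 °C to agree with UV melts, and four replicates were combined by inverse variance. The underlying data were Cy3 fluorescence images of library hairpins, with annealed Cy3 and quencher oligos, on a sequenced MiSeq flow cell in 50 mM Na-HEPES pH 8.0, 25 mM NaCl, taken in 2.5 °C steps up to 60 °C, normalised to pre-quench Cy3 and to control constructs.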

The nature of series [2]: melting temperature; fluorescence melt of hairpins on a sequencing array, two-state fit, raised by 9.35 °C to match UV melts. Conditions: sodium 0.088 M. A digest of the protocol: as §1

Consider GCATGGCGAAAGCCTAGC ((..(((....)))..)), for which, in series [1], the folding enthalpy was -17.9 kcal/mol. Moreover, the Tm in series [2] worked out at 52.1 °C.
The like results for GCATGGCGAAAGCCTGC (((.(((....)))))) were, in that order, -27 kcal/mol and 63.8 °C.
On the same counts, the results for GCATGGCGAAAGCGAGGC ((.(.((....)).).)) are -19 kcal/mol and 47.3 °C.
On the same counts, the results for GCATGGCGAAAGCGGTGC (((..((....))..))) are -23.8 kcal/mol and 56.1 °C.
Regarding GCATGGCGAAAGCTTTGC (((..((....))..))), the folding enthalpy in series [1] is -21.4 kcal/mol. The Tm in series [2] worked out at 46.7 °C.
Regarding GCATGGGGAAACCTGTGC (((..((....))..))), the folding enthalpy in series [1] is -30.3 kcal/mol. For the same sequence, in series [2], the Tm came out at 44.3 °C.
For GCATGGTCGAAAGACTGC (((..(((....)))))), in series [1], the folding enthalpy is -18.1 kcal/mol. The Tm in series [2] is 39.8 °C.
Consider GCATGTGGAAACATGTGC (((..((....))..))), for which the folding enthalpy in series [1] is -31.6 kcal/mol. Besides, the Tm in series [2] was 49.6 °C.
On the same counts, the results for GCATTACGAAAGTACTGC (((.(((....))).))) are -36.5 kcal/mol and 46.4 °C.
On the same counts, the results for GCATTACGAAAGTATGC (((.(((....)))))) are -26.9 kcal/mol and 48.7 °C.
Turning to GCATTAGGAAACTAACGC ((.((((....)))).)), the folding enthalpy in series [1] is -22.6 kcal/mol. Moreover, in series [2], the Tm was determined as 31.7 °C.
The like results for GCATTCGAAAGAAAGTGC ((((((....)))..))) were, in that order, -12.4 kcal/mol and 30.4 °C.
GCATTCGAAAGAACATGC ((((((....)))..))): the folding enthalpy in series [1] was -15.8 kcal/mol. For the same sequence, in series [2], the Tm came out at 33 °C.
The like results for GCATTCGAAAGAAGCTGC ((((((....)))..))) were, in that order, -23.5 kcal/mol and 40.8 °C.
As for GCATTCGAAAGAAGTTGC ((((((....)))..))), the folding enthalpy in series [1] was -7.36 kcal/mol. Moreover, the Tm in series [2] came to 26 °C.
In the case of GCATTCGGAAACGAGTGC (((.(((....))).))), in series [1], the folding enthalpy is -46.7 kcal/mol. The Tm in series [2] turned out to be 53 °C.
Take GCATTGCCGAAAGGCTGC (((..(((....)))))): the folding enthalpy in series [1] was -14.8 kcal/mol. For the same sequence, the Tm in series [2] was found to be 46.5 °C.
GCATTGCGAAAGCACCGC ((..(((....)))..)): the folding enthalpy in series [1] was -10.7 kcal/mol. The Tm in series [2] stood at 34.5 °C.
On the same counts, the results for GCATTGCGAAAGCGAAGC ((.(.((....)).).)) are -14.5 kcal/mol and 38.9 °C.
The like results for GCATTGCGAAAGCGACGC ((.(.((....)).).)) were, in that order, -16.6 kcal/mol and 49.3 °C.
Regarding GCATTGCGAAAGCGAGGC ((.(.((....)).).)), in series [1], the folding enthalpy is -21 kcal/mol. Further, the Tm in series [2] was determined as 59.1 °C.
As to GCATTGCGAAAGCTCTGC (((..((....))..))), the folding enthalpy in series [1] is -23.5 kcal/mol. Also, the Tm in series [2] is 39.2 °C.
GCATTGCGAAAGCTTTGC (((..((....))..))): in series [1], the folding enthalpy was -21.4 kcal/mol. Further, the Tm in series [2] stood at 49.1 °C.
Regarding GCATTTCGAAAGAAGTGC (((.(((....))).))), the folding enthalpy in series [1] was -45.6 kcal/mol. For the same sequence, the Tm in series [2] was found to be 51.4 °C.
The like results for GCCAAAGGAAACTCTGGC ((((.((....)).)))) were, in that order, -32.6 kcal/mol and 35.4 °C.
The like results for GCCAACGAAAGTTAAGGC ((((((....)))..))) were, in that order, -25.6 kcal/mol and 45.8 °C.
In the case of GCCAACGAAAGTTGCGGC ((((((....)))..))), the folding enthalpy in series [1] is -16.9 kcal/mol. The Tm in series [2] amounted to 51.5 °C.
On the same counts, the results for GCCAACGAAAGTTGTGGC ((((((....)))..))) are -18.4 kcal/mol and 48.4 °C.
The like results for GCCAACGAAAGTTTAGGC ((((((....)))..))) were, in that order, -28.2 kcal/mol and 43.8 °C.
On the same counts, the results for GCCAACGGAAACGTCGGC (((.(((....))).))) are -42.8 kcal/mol and 51.1 °C.
As to GCCAAGCGAAAGCAAGGC (((..((....))..))), in series [1], the folding enthalpy is -23.7 kcal/mol. Besides, in series [2], the Tm worked out at 59.2 °C.
On to GCCAAGCGAAAGCCTCGC ((.(.((....)).).)), for which, in series [1], the folding enthalpy is -5.93 kcal/mol. Also, the Tm in series [2] was 23.1 °C.
In the case of GCCAAGCGAAAGCTATGC ((..(((....)))..)), the folding enthalpy in series [1] was -13.2 kcal/mol. In series [2], the Tm came out at 33.9 °C.
With GCCAAGCGAAAGCTCAGC ((..(((....)))..)), the folding enthalpy in series [1] was -13.6 kcal/mol. In addition, the Tm in series [2] amounted to 37.3 °C.
Take GCCAAGCGAAAGCTCGGC (((.(((....))).))): the folding enthalpy in series [1] is -38.9 kcal/mol. Moreover, the Tm in series [2] turned out to be 57.4 °C.
With GCCAAGCGAAAGCTTAGC ((.((((....)))).)), the folding enthalpy in series [1] is -17.6 kcal/mol. Moreover, in series [2], the Tm stood at 48.9 °C.

The values above are taken from the array DNA melting data of Ke et al. (doi:10.1101/2024.01.08.574731).
